Our source for the selectivity ratio, IC50 and CC50 values is ChEMBL document CHEMBL4382238, “Synthesis of isatin based N1-alkylated 3-β-C-glycoconjugated-oxopropylidene oxindoles as potent antiplasmodial agents” (Eur J Med Chem, 2019).

One may read the IC50 as the concentration that inhibits the measured activity by half. The term CC50 denotes the concentration giving 50% cytotoxicity.

Where only a bound is given, the exact number is not on record here.

Data set [1] in a line: Selectivity index, ratio of CC50 for African green monkey Vero cells to IC50 for chloroquine-resistant Plasmodium falciparum K1 asynchronous cultures infected in human erythrocytes. Particulars: read-out: Ratio CC50/IC50. In kind it is toxicity, cell-based.
Data set [2] deals with Plasmodium falciparum. Put plainly: Antiplasmodial activity against chloroquine-resistant Plasmodium falciparum K1 asynchronous cultures infected in human erythrocytes after 72 hrs by SYBR green1 staining based fluorescence assay. As to conditions: K1, 72 h. In kind it is functional, organism-based. In a few lines: (§1)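 Parasites kept in human erythrocytes at 5% hematocrit in RPMI-1640 (HEPES) with 0.5% AlbuMaxII, 0.2% glucose, bicarbonate, 15 µM hypoxanthine, 37 °C CO2. Two-fold serial dilutions spanning […]; asynchronous culture at 0.8-1% parasitaemia, 1% haematocrit; 72 h, 37 °C. Lytic buffer with SYBR Green (1x final), 2 h dark, RT; Ex 485/Em 535 nm. IC50 from DNA signal versus drug-free controls; at least duplicate determinations.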

The subject of data set [3] is Plasmodium falciparum. Put plainly: Antiplasmodial activity against chloroquine-sensitive Plasmodium falciparum 3D7 asynchronous cultures infected in human erythrocytes after 72 hrs by SYBR green1 staining based fluorescence assay. The class given is functional, organism-based. As to conditions: 3D7, 72 h. The method, boiled down:
as §1

A short description of data set [4]: Selectivity index, ratio of CC50 for African green monkey Vero cells to IC50 for chloroquine-sensitive Plasmodium falciparum 3D7 asynchronous cultures infected in human erythrocytes. The class given is toxicity, cell-based. As to conditions: read-out: Ratio CC50/IC50.
Data set [5] can be described thus: Cytotoxicity against African green monkey Vero cells measured after 72 hrs by resazurin assay. As to conditions: chlorocebus sabaeus. In kind it is cell-based. The method, boiled down: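 VERO monkey kidney cells grown in MEM with 15% FBS under 5% CO2 at 37 °C. Cells exposed to serial drug dilutions for three days. 10% resazurin then added as viability marker. Fluorescence read at excitation 530 ± 25 nm and emission 590 ± 25 nm to calculate median cytotoxic concentration (CC50). Values are the average of at least duplicate determinations.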
(Resazurin is reduced to fluorescent resorufin, in cell work by metabolically active cells.)

On to `CC(=O)OC[C@H]1O[C@@H](CC(=O)/C=C2\C(=O)N(CCc3ccccc3)c3ccccc32)[C@H](OC(C)=O)[C@@H](OC(C)=O)[C@@H]1OC(C)=O`, for which the selectivity ratio in data set [1] is 86.2; in data set [4], 68.1. In addition, the IC50 in data set [2] is 0.75 µM; in data set [3] it was 0.95 µM. The compound further displayed a half-maximal cytotoxic concentration (CC50) at 72 h in data set [5] of 64.7 µM.
Consider `CC(=O)OC[C@H]1O[C@@H](CC(=O)/C=C2\C(=O)N(Cc3ccc(F)cc3)c3ccc(Cl)cc32)[C@H](OC(C)=O)[C@@H](OC(C)=O)[C@@H]1OC(C)=O`, for which the selectivity ratio turned out to be 429 in data set [1] and 335 in data set [4]. The IC50 was 0.25 µM in data set [2] and 0.32 µM in data set [3]. In data set [5], this compound registered a cytotoxic concentration (CC50) at 72 h of 107 µM.
The matching figures for `CC(=O)OC[C@H]1O[C@@H](CC(=O)/C=C2\C(=O)N(Cc3ccccc3)c3ccc(Cl)cc32)[C@H](OC(C)=O)[C@@H](OC(C)=O)[C@@H]1OC(C)=O`: 294, 351, 0.31 µM, 0.26 µM and 91.2 µM.
Turning to `CC(=O)OC[C@H]1O[C@@H](CC(=O)CC2(O)C(=O)Nc3ccc(Cl)cc32)[C@H](OC(C)=O)[C@@H](OC(C)=O)[C@@H]1OC(C)=O` (stereo partly drawn), the concentration for half-maximal inhibition (IC50) in data set [2] and in data set [3] was > 5 µM throughout.
For `CC(=O)OC[C@H]1O[C@@H](CC(=O)/C=C2\C(=O)N(Cc3ccccc3)c3ccccc32)[C@H](OC(C)=O)[C@@H](OC(C)=O)[C@@H]1OC(C)=O`, the selectivity ratio worked out at 245 in data set [1] and 92.4 in data set [4]. In addition, the IC50 in data set [2] turned out to be 0.29 µM; in data set [3], 0.77 µM. Besides, the midpoint of cytotoxicity in data set [5], the CC50 at 72 h, lay at 71.2 µM.
For the compound `CC(=O)OC[C@H]1O[C@@H](CC(=O)CC2(O)C(=O)N(CCc3ccccc3)c3ccc(Cl)cc32)[C@H](OC(C)=O)[C@@H](OC(C)=O)[C@@H]1OC(C)=O` (stereo partly drawn), the IC50 in data set [2] and in data set [3] was > 5 µM in each case.
Turning to `CCCCN1C(=O)/C(=C\C(=O)C[C@@H]2O[C@H](COC(C)=O)[C@@H](OC(C)=O)[C@H](OC(C)=O)[C@H]2OC(C)=O)c2ccccc21`, the selectivity ratio is 68.2 in data set [1] and 48.1 in data set [4]. The results for the half-maximal inhibitory concentration (IC50) in data set [2] and in data set [3] were 1.84 µM and 2.61 µM, respectively. The same compound had a CC50 at 72 h in data set [5] of 126 µM.
Consider `CCCN1C(=O)C(O)(CC(=O)C[C@@H]2O[C@H](COC(C)=O)[C@@H](OC(C)=O)[C@H](OC(C)=O)[C@H]2OC(C)=O)c2cc(Cl)ccc21` (stereo partly drawn), for which the IC50 in data set [2] and in data set [3] was > 5 µM in each case.
Take `CC(=O)OC[C@H]1O[C@@H](CC(=O)CC2(O)C(=O)N(Cc3ccc(F)cc3)c3ccccc32)[C@H](OC(C)=O)[C@@H](OC(C)=O)[C@@H]1OC(C)=O` (stereo partly drawn): the concentration for half-maximal inhibition (IC50) in data set [2] and in data set [3] was > 5 µM throughout.
In the case of `CC(=O)OC[C@H]1O[C@@H](CC(=O)CC2(O)C(=O)N(Cc3cccc(C)c3)c3ccc(Cl)cc32)[C@H](OC(C)=O)[C@@H](OC(C)=O)[C@@H]1OC(C)=O` (stereo partly drawn), the IC50 in data set [2] and in data set [3] was > 5 µM each time.
For the compound `CC(=O)OC[C@H]1O[C@@H](CC(=O)CC2(O)C(=O)N(Cc3ccc(F)cc3)c3ccc(Cl)cc32)[C@H](OC(C)=O)[C@@H](OC(C)=O)[C@@H]1OC(C)=O` (stereo partly drawn), the results for the IC50 in data set [2] and in data set [3] were 2.26 µM and 3.54 µM, respectively.
Consider `CC(=O)OC[C@H]1O[C@@H](CC(=O)/C=C2\C(=O)N(Cc3ccc(Br)cc3)c3ccccc32)[C@H](OC(C)=O)[C@@H](OC(C)=O)[C@@H]1OC(C)=O`, for which the selectivity ratio in data set [1] turned out to be 95.7; in data set [4] it was 333. Moreover, the IC50 was determined as 0.8 µM in data set [2] and 0.23 µM in data set [3]. In data set [5], this compound registered a CC50 at 72 h of 76.5 µM.
The matching figures for `CC(=O)OC[C@H]1O[C@@H](CC(=O)/C=C2\C(=O)N(Cc3ccc(Br)cc3)c3ccc(Cl)cc32)[C@H](OC(C)=O)[C@@H](OC(C)=O)[C@@H]1OC(C)=O`: 622, 389, 0.15 µM, 0.24 µM and 93.3 µM.
For `CC(=O)OC[C@H]1O[C@@H](CC(=O)/C=C2\C(=O)N(Cc3cccc(C)c3)c3ccc(Cl)cc32)[C@H](OC(C)=O)[C@@H](OC(C)=O)[C@@H]1OC(C)=O`, in that order: 87.5, 535, 1.04 µM, 0.17 µM and 91 µM.
The matching figures for `CCCN1C(=O)/C(=C\C(=O)C[C@@H]2O[C@H](COC(C)=O)[C@@H](OC(C)=O)[C@H](OC(C)=O)[C@H]2OC(C)=O)c2cc(Cl)ccc21`: 239, 81, 0.4 µM, 1.18 µM and 95.5 µM.
Turning to `CCCCN1C(=O)C(O)(CC(=O)C[C@@H]2O[C@H](COC(C)=O)[C@@H](OC(C)=O)[C@H](OC(C)=O)[C@H]2OC(C)=O)c2cc(Cl)ccc21` (stereo partly drawn), the IC50 in data set [2] and in data set [3] was > 5 µM each time.
As for `CC(=O)OC[C@H]1O[C@@H](CC(=O)/C=C2\C(=O)Nc3ccc(Cl)cc32)[C@H](OC(C)=O)[C@@H](OC(C)=O)[C@@H]1OC(C)=O`, the selectivity ratio was 48.4 in data set [1] and 45.5 in data set [4]. Moreover, the concentration for half-maximal inhibition (IC50) in data set [2] was 2.52 µM; in data set [3], 2.68 µM. In data set [5], the cytotoxic concentration (CC50) at 72 h is 122 µM.
As for `CCCCN1C(=O)C(O)(CC(=O)C[C@@H]2O[C@H](COC(C)=O)[C@@H](OC(C)=O)[C@H](OC(C)=O)[C@H]2OC(C)=O)c2ccccc21` (stereo partly drawn), the IC50 in data set [2] and in data set [3] was > 5 µM each time.
As for `CC(=O)OC[C@H]1O[C@@H](CC(=O)/C=C2\C(=O)N(CCc3ccccc3)c3ccc(Cl)cc32)[C@H](OC(C)=O)[C@@H](OC(C)=O)[C@@H]1OC(C)=O`, the results for the selectivity ratio in data set [1] and in data set [4] were 98.9 and 845, respectively. Further, the IC50 was 0.94 µM in data set [2] and 0.11 µM in data set [3]. For the same compound, the CC50 at 72 h in data set [5] came to 93 µM.
With `CC(=O)OC[C@H]1O[C@@H](CC(=O)CC2(O)C(=O)N(Cc3ccc(Br)cc3)c3ccc(Cl)cc32)[C@H](OC(C)=O)[C@@H](OC(C)=O)[C@@H]1OC(C)=O` (stereo partly drawn), the half-inhibitory concentration (IC50) in data set [2] is 4.81 µM; in data set [3], > 5 µM.
For `CC(=O)OC[C@H]1O[C@@H](CC(=O)CC2(O)C(=O)N(Cc3ccc(Br)cc3)c3ccccc32)[C@H](OC(C)=O)[C@@H](OC(C)=O)[C@@H]1OC(C)=O` (stereo partly drawn), in that order: > 5 µM and > 5 µM.
For the compound `CC(=O)OC[C@H]1O[C@@H](CC(=O)CC2(O)C(=O)N(Cc3cccc(C)c3)c3ccccc32)[C@H](OC(C)=O)[C@@H](OC(C)=O)[C@@H]1OC(C)=O` (stereo partly drawn), the IC50 in data set [2] and in data set [3] was > 5 µM in each case.
Consider `CC(=O)OC[C@H]1O[C@@H](CC(=O)CC2(O)C(=O)Nc3ccccc32)[C@H](OC(C)=O)[C@@H](OC(C)=O)[C@@H]1OC(C)=O` (stereo partly drawn), for which the IC50 in data set [2] and in data set [3] was > 5 µM each time.
`CCCN1C(=O)C(O)(CC(=O)C[C@@H]2O[C@H](COC(C)=O)[C@@H](OC(C)=O)[C@H](OC(C)=O)[C@H]2OC(C)=O)c2ccccc21` (stereo partly drawn): the concentration for half-maximal inhibition (IC50) in data set [2] and in data set [3] was > 5 µM each time.
`CC(=O)OC[C@H]1O[C@@H](CC(=O)CC2(O)C(=O)N(CCc3ccccc3)c3ccccc32)[C@H](OC(C)=O)[C@@H](OC(C)=O)[C@@H]1OC(C)=O` (stereo partly drawn): the IC50 in data set [2] and in data set [3] was > 5 µM in each case.
With `CC(=O)OC[C@H]1O[C@@H](CC(=O)/C=C2\C(=O)N(Cc3ccc(F)cc3)c3ccccc32)[C@H](OC(C)=O)[C@@H](OC(C)=O)[C@@H]1OC(C)=O`, the results for the selectivity ratio in data set [1] and in data set [4] were 100 and 253, respectively. The IC50 in data set [2] turned out to be 1.19 µM; in data set [3], 0.47 µM. This compound also displayed a CC50 at 72 h in data set [5] of 119 µM.
For `CC(=O)OC[C@H]1O[C@@H](CC(=O)/C=C2\C(=O)Nc3ccccc32)[C@H](OC(C)=O)[C@@H](OC(C)=O)[C@@H]1OC(C)=O`, in that order: < 25.4, 29.8, > 5 µM, 4.27 µM and 127 µM.
With `CC(=O)OC[C@H]1O[C@@H](CC(=O)CC2(O)C(=O)N(Cc3ccccc3)c3ccccc32)[C@H](OC(C)=O)[C@@H](OC(C)=O)[C@@H]1OC(C)=O` (stereo partly drawn), the IC50 in data set [2] and in data set [3] was > 5 µM in each case.
Consider `CCCCN1C(=O)/C(=C\C(=O)C[C@@H]2O[C@H](COC(C)=O)[C@@H](OC(C)=O)[C@H](OC(C)=O)[C@H]2OC(C)=O)c2cc(Cl)ccc21`, for which the selectivity ratio stood at 404 in data set [1] and 494 in data set [4]. In addition, the IC50 turned out to be 0.22 µM in data set [2] and 0.18 µM in data set [3]. The same compound returned a CC50 at 72 h in data set [5] of 88.9 µM.
Consider `CC(=O)OC[C@H]1O[C@@H](CC(=O)CC2(O)C(=O)N(Cc3ccccc3)c3ccc(Cl)cc32)[C@H](OC(C)=O)[C@@H](OC(C)=O)[C@@H]1OC(C)=O` (stereo partly drawn), for which the IC50 in data set [2] and in data set [3] was > 5 µM each time.
`CC(=O)OC[C@H]1O[C@@H](CC(=O)/C=C2\C(=O)N(Cc3cccc(C)c3)c3ccccc32)[C@H](OC(C)=O)[C@@H](OC(C)=O)[C@@H]1OC(C)=O`: the selectivity ratio stood at 242 in data set [1] and 137 in data set [4]. Besides, the half-maximal inhibitory concentration (IC50) was 0.3 µM in data set [2] and 0.53 µM in data set [3]. Besides, half-maximal cytotoxicity in data set [5] (CC50 at 72 h) was put at 72.5 µM.
As to `CCN(CC)CCCC(C)Nc1ccnc2cc(Cl)ccc12` (stereo not drawn) [CHLOROQUINE], in data set [5], the cytotoxic concentration (CC50) at 72 h is > 500 µM.
